The values that follow come from article PMC11983213 (ACS Omega, 2025).

Experiment [1] deals with breast and colon cancer cells. The note with it: cited from earlier work.
Experiment [2] deals with protein tyrosine kinases v-src and pp60src. The following applies: cited from earlier work.
For experiment [3], the system named is SPC-1-A, Bcap37, and HepG2 cancer cells. The note with it: via the mitochondrial apoptotic pathway; cited from earlier work.
In experiment [4] the test system is MCF-7 breast cancer cell line. Put plainly: MTT cytotoxicity assay on MCF-7. The note with it: Homo sapiens, MCF7, 48 h. The experiment is classed as cell-based. Put shortly:
(§1)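 Cells held in RPMI-1640 or DMEM with 2 mM L-glutamine, 1% penicillin/streptomycin and 10% FBS at 37 °C, 5% CO2. Seeded in triplicate at 5000 cells per well, then treated next day with test extract or compound. After 48 h exposure, MTT reagent added for 3 h and signal read at 570 nm. IC50 estimated from the viability data.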
For orientation: Formazan colour is commonly taken as a measure of viable cells.

Experiment [5] deals with MDA-MB-231 breast cancer cell line. Put plainly: MTT cytotoxicity assay on MDA-MB-231. The experiment is classed as cell-based. The following applies: Homo sapiens, MDA-MB-231, 48 h. Put shortly: as §1
The test system of experiment [6] is HepG2 liver cancer cell line. Put plainly: MTT cytotoxicity assay on HepG2. The experiment is classed as cell-based. The following applies: Homo sapiens, HepG2, 48 h. In short, it runs like this:
as §1

In a further experiment the test system is HSF normal cell line. Put plainly: MTT cytotoxicity assay on HSF. The experiment is classed as cell-based. The following applies: 48 h. In short, it runs like this: as §1
Another experiment relates to gastric cancer cells. The following applies: via PI3K/Akt/Snail pathway; cited from earlier work.
In a further experiment the test system is breast cancer cells. The following applies: cited from earlier work.
The next experiment relates to pancreatic cancer cells. The following applies: by blocking NF-κB activation; cited from earlier work.
The subject of a further experiment is breast and bone cancers. The note with it: cited from earlier work.
Experiment [7] concerns breast and skin cancer cells. The note with it: cancer versus normal cells; cited from earlier work.

Values after ≈ are worked out from the molar mass of the structure shown.

With `O=C1c2ccccc2C(=O)c2cc(O)ccc21` [2-hydroxyanthraquinone], the induction of apoptosis result in experiment [1] is “resulting in apoptosis via inhibiting antiapoptotic pathways”. For the same molecule, the “inhibitory activity against protein tyrosine kinases” value in experiment [2] was “exhibited inhibitory activity”. Besides, the “effect on cell growth” value in experiment [3] was “arrested the growth”.

`COc1ccc2c(c1O)C(=O)c1ccccc1C2=O` [2-methyl alizarin, 1-Hydroxy-2-methoxyanthracene-9,10-dione]: the IC50 in experiment [4] came out at 52.1 µg/mL (≈ 205 µM); in experiment [5], 83 µg/mL (≈ 327 µM); in experiment [6], 8.88 µg/mL (≈ 34.9 µM); with HSF normal cell line, 67 µg/mL (≈ 264 µM).

`COc1cccc2c1C(=O)c1c(O)c3c(c(O)c1C2=O)C[C@@](O)(C(=O)CO)C[C@@H]3O[C@H]1C[C@H](N)[C@H](O)[C@H](C)O1` [Doxorubicin, reference compound]: the IC50 in [4] was determined as 2.17 µg/mL (≈ 3.99 µM); in [5], 7.05 µg/mL (≈ 13 µM); in [6], 2.48 µg/mL (≈ 4.56 µM).

Regarding `COc1ccc(-c2cc(=O)c3c(O)cc(O)cc3o2)cc1` [acacetin], the “effect on invasion, migration and TGF-β1-induced EMT” value in the experiment on gastric cancer cells is “prevented gastric cancer cells from invasively migrating and developing TGF-β1-induced epithelial-to-mesenchymal transition”. In the experiment with breast cancer cells, the “induction of cell death” value is “caused RIP1-dependent necroptotic death and prolonged ERK1/2 activation”.

For `CC(=O)Oc1ccc2c(c1OC(C)=O)C(=O)c1ccccc1C2=O` [alizarin-1,2-diacetate, 1,2-Diacetoxyanthraquinone], the IC50 in experiment [4] was 135 µg/mL (≈ 416 µM); in [5] it was 127 µg/mL (≈ 391 µM); in experiment [6] it was not below 50 µg/mL; with HSF normal cell line, 142 µg/mL (≈ 437 µM).

Consider `CC(=O)Oc1ccc2c(c1O)C(=O)c1ccccc1C2=O` [alizarin-2-acetate, 9,10-Dihydro-1-hydroxy-9,10-dioxoanthracen-2-yl Acetate], for which the IC50 was 120 µg/mL in [4], 157 µg/mL in experiment [5], not below 50 µg/mL in experiment [6] and 151 µg/mL in the experiment with HSF normal cell line.

`O=C1c2ccccc2C(=O)c2c1ccc(O)c2O` [alizarin]: the IC50 is 66.9 µg/mL (≈ 279 µM) in [4], 52.6 µg/mL (≈ 219 µM) in experiment [5], 99.4 µg/mL (≈ 414 µM) in experiment [6] and 111 µg/mL (≈ 462 µM) in the experiment on HSF normal cell line. Further, in the experiment on pancreatic cancer cells, the “effect on cell growth” value is “prevented pancreatic cancer cells from growing”. In the experiment with breast and bone cancers, the “effect on breast and bone cancers” value was “impaired both breast and bone cancers by inducing cell cycle arrest in the S phase and inhibiting ERK phosphorylation”.

Turning to `O=C1c2ccccc2C(=O)c2c(O)c(O)cc(O)c21` [purpurin], the IC50 in experiment [4] is 148 µg/mL (≈ 577 µM); in experiment [5], 244 µg/mL (≈ 954 µM); in [6], 179 µg/mL (≈ 700 µM); in the experiment with HSF normal cell line, 201 µg/mL (≈ 783 µM).

Regarding `O=C1c2ccccc2C(=O)c2c(O)cc(O)cc21` [xanthopurpurin], the selective toxicity result in [7] is “high selective toxicity toward breast and skin cancer cells at lower concentrations without inducing toxicity toward normal cells”.

In general, IC50 refers to the concentration needed to halve the response being measured. Read a low IC50 as greater potency.
